# Paper PMC11812931 (CPT: Pharmacometrics & Systems Pharmacology, 2024)
# Marks after values point to notes of the source that are not given here.
# What was measured:
# [1] = PopPK model of MDMA and MDA; format: in vivo, human
# Method in brief: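 Single-dose plasma data came from 65 healthy volunteers: 16 from the fasted food-effect study and 49 from a randomized, double-blind, placebo-controlled crossover study. The dataset held 2012 MDMA and 1871 MDA samples, excluding BLQ values, samples with missing time and pre-dose concentrations. Modelling used nonlinear mixed effects with first-order conditional estimation with interaction. One- and two-compartment models were tested, with first-order or sequential zero-/first-order absorption.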
# [2] = MPKF phase I two-period crossover food effect pharmacokinetic study; format: in vivo, human; settings: for AUC0–inf LSM geometric mean ratio (90% CI) / C max LSM geometric mean ratio (90% CI): fed (test) vs fasted (reference); for AUC(0-inf) / Cmax: human, 120 mg; for AUC(0-inf): AUC0–inf; for Cmax: C max
# [3] = cited from earlier work
# [4] = HVs, single oral dose of 100 mg MDMA HCl, absence of paroxetine; cited from earlier work
# [5] = plasma, oral, Median [Min, Max], 120 mg MDMA HCl, Fasted
# [6] = plasma, oral, Median [Min, Max], 120 mg MDMA HCl, Fed
# [7] = plasma, po, Geo. Mean (Geo. CV%), single oral 120 mg MDMA HCl, Fasted, N = 15
# [8] = plasma, po, Geo. Mean (Geo. CV%), single oral 120 mg MDMA HCl, Fed (high-fat/high-calorie meal), N = 14
# [9] = MPKF fasted vs NIDA light breakfast
# [10] = MPKF fed vs NIDA light breakfast
smiles,measurement,setting,value
"CC(N)Cc1ccc2c(c1)OCO2 (stereo not drawn) [MDA, 3,4‐methylenedioxyamphetamine]",lower V4 (MDA peripheral volume of distribution) in female subjects,[1]; compared to male,18%
same,"Body weight effect on CLM, Bootstrap median (95% CI)",[1]; covariate coefficient,"0.585 (0.209, 0.879)"
same,"Body weight effect on CLM, Estimate",[1]; covariate coefficient,0.580
same,"Body weight effect on QM, Bootstrap median (95% CI)",[1]; covariate coefficient,"1.02 (0.408, 1.63)"
same,"Body weight effect on QM, Estimate",[1]; covariate coefficient,1.00
same,"Sex effect on V4, Bootstrap median (95% CI)",[1]; female vs male,"−0.18 (−0.321, −0.0256)"
same,"Sex effect on V4, Estimate",[1]; female vs male,−0.181
same,Vd,"[1]; human, plasma, oral",20.8 L
same,clearance,"[1]; human, plasma, oral",582 mL/min
same,"IIV on CLM, Estimate",[1]; inter-individual variability,"32.0 ^ b , ^ c %CV"
same,"IIV on QM, Estimate",[1]; inter-individual variability,"46.8 ^ b , ^ d %CV"
same,"IIV on V4, Estimate",[1]; inter-individual variability,"35.2 ^ c , ^ d %CV"
same,"CLM, Bootstrap median (95% CI)",[1]; n = 1000 bootstrap,"36.1 (33.5, 38.8) L/h"
same,"QM, Bootstrap median (95% CI)",[1]; n = 1000 bootstrap,"83.9 (68.8, 103) L/h"
same,"V3, Bootstrap median (95% CI)",[1]; n = 1000 bootstrap,"20.8 (11.9, 28.4) L"
same,"V4, Bootstrap median (95% CI)",[1]; n = 1000 bootstrap,"213 (181, 246) L"
same,AUC0–inf LSM geometric mean ratio (90% CI),[2],0.99 (0.93–1.06)
same,C max LSM geometric mean ratio (90% CI),[2],0.96 (0.90–1.03)
same,AUC(0-inf),[2]; [5],358 ng·h/mL
same,AUC(0-inf),[2]; [6],343 ng·h/mL
same,Cmax,[2]; [5],12.5 ng/mL
same,AUC(0-inf),[2]; [7],330 ng·h/mL
same,AUC(0-inf),[2]; [8],369 ng·h/mL
"CNC(C)Cc1ccc2c(c1)OCO2 (stereo not drawn) [MDMA, 3,4‐methylenedioxymethamphetamine]",fmet (fraction of MDMA metabolized to MDA),[1]; FIXED in the model,0.1 FIXED
same,faster absorption in fasted subjects,[1]; MPKF fasted compared to NIDA light breakfast,193%
same,"Fasted status effect on ka, Bootstrap median (95% CI)",[1]; [9],"1.08 (0.277, 4.31)"
same,"Fasted status effect on ka, Estimate",[1]; [9],1.93
same,"Fed status effect on ka, Bootstrap median (95% CI)",[1]; [10],"−0.496 (−0.645, −0.239)"
same,"Fed status effect on ka, Estimate",[1]; [10],−0.484
same,"Study effect on V2/F, Bootstrap median (95% CI)",[1]; MPKF vs NIDA,"−0.267 (−0.342, −0.19)"
same,"Study effect on V2/F, Estimate",[1]; MPKF vs NIDA,−0.263
same,lower MDMA CL/F for MPKF subjects,[1]; compared to NIDA,36%
same,lower MDMA V2/F for MPKF subjects,[1]; compared to NIDA,26%
same,"Body weight effect on V2/F, Bootstrap median (95% CI)",[1]; covariate coefficient,"0.884 (0.6, 1.11)"
same,"Body weight effect on V2/F, Estimate",[1]; covariate coefficient,0.885
same,"ALAG1 (absorption lag time), Estimate",[1]; final MDMA PopPK model,0.322 h
same,"CL/F, Estimate",[1]; final MDMA PopPK model,41.5 L/h
same,"D1 (duration of zero order input), Estimate",[1]; final MDMA PopPK model,0.304 h
same,"V2/F, Estimate",[1]; final MDMA PopPK model,462 L
same,"ka, Estimate",[1]; final MDMA PopPK model,1.17 h⁻¹
same,"IIV on CL/F, Estimate",[1]; inter-individual variability,30.5 ^a %CV
same,"IIV on D1, Estimate",[1]; inter-individual variability,153 %CV
same,"IIV on KA, Estimate",[1]; inter-individual variability,60.2 %CV
same,"IIV on V2/F, Estimate",[1]; inter-individual variability,19.9 ^a %CV
same,"ALAG1, Bootstrap median (95% CI)",[1]; n = 1000 bootstrap,"0.323 (0.273, 0.358) h"
same,"CL/F, Bootstrap median (95% CI)",[1]; n = 1000 bootstrap,"41.8 (37.7, 45.8) L/h"
same,"D1, Bootstrap median (95% CI)",[1]; n = 1000 bootstrap,"0.271 (0.141, 0.485) h"
same,"V2/F, Bootstrap median (95% CI)",[1]; n = 1000 bootstrap,"461 (429, 496) L"
same,"ka, Bootstrap median (95% CI)",[1]; n = 1000 bootstrap,"1.17 (0.969, 1.43) 1/h"
same,AUC0–inf LSM geometric mean ratio (90% CI),[2],0.99 (0.94–1.04)
same,C max LSM geometric mean ratio (90% CI),[2],0.97 (0.92–1.01)
same,T max delay following administration with food,[2]; fed vs fasted,2 h
same,AUC(0-inf),[2]; [5],3730 ng·h/mL
same,Cmax,[2]; [5],234 ng/mL
same,Cmax,[2]; [6],230 ng/mL
same,AUC(0-inf),[2]; [7],3390 ng·h/mL
same,AUC(0-inf),[2]; [8],3320 ng·h/mL
same,"T max, Median [Min, Max]","[2]; plasma, 120 mg MDMA HCl, Fasted","2.1 [2.0, 8.0] h"
same,adverse events (AE) severity,"[2]; single 120 mg MDMA HCl, healthy volunteers",mild in severity and resolved
same,effective dose (as low as),[3],≥ 75 mg HCl
same,tolerated dose (as high as),[3]; split dose,≤ 225 mg HCl
same,CL/F (apparent oral clearance),[4],36.3 L/h
same,CLR (renal clearance),[4],9.40 L/h
